This is a sample that favours compounds with a hit; in the whole collection about 1.3% have one here.
Keap1-Nrf2 PPI = Keap1-Nrf2 protein-protein interaction inhibitors, primary screen, biochemical, fluorescence polarization, single point; Kelch-like ECH-associated protein 1 (Homo sapiens), Q14145; Keap1 Kelch-Nrf2 peptide fluorescence polarization, 1536-well; inhibition, % at 9.4 µM; 340,000 compounds, 0.15% hits; in the data active = inhibition above about 12%;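 note: human Keap1 Kelch domain with fluorescein labeled Nrf2 9mer peptide probe; 0% = neutral control wells and 100% = peptide positive control; higher means more block of Keap1 binding to Nrf2 peptide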
Target sequence (Q14145 whole entry, looked up, the tested form may be a part): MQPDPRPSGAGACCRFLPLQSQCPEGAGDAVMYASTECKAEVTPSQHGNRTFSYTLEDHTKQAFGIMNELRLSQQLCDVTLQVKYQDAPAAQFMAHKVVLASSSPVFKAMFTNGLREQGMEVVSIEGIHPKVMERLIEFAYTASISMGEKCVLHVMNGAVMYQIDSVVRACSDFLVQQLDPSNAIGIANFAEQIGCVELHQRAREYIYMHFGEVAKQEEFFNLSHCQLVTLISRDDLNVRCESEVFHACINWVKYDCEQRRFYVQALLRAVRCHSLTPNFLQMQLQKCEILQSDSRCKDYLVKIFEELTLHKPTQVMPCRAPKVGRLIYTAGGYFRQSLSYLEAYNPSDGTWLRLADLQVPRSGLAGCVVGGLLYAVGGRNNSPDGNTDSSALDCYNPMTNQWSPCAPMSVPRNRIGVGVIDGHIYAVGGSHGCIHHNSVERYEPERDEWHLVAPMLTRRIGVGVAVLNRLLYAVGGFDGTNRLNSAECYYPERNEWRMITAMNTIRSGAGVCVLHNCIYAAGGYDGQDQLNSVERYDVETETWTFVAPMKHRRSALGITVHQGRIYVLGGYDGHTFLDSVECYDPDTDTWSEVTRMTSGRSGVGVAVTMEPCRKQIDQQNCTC
Cardiac RTF inh = cardiac RTF calcium sensitivity inhibitors, primary screen, biochemical, IANBD-TnC fluorescence, EC70 calcium. 340,000 compounds, 0.12% hits. AID 493244, 2011. IANBD-labeled cardiac RTF, Ca2+ fluorescence. Troponin I, cardiac muscle (Homo sapiens) + Troponin T, cardiac muscle (Homo sapiens) + …. inhibition, % at 7.15 µM;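 active = inhibition above the mean inhibition of all tested compounds plus 3 SD, cut at about 17% in these data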;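 note: assay run at fixed EC70 calcium of 1.6 mM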
LANA DNA inh = inhibitors of KSHV C-LANA binding to DNA, primary screen, biochemical, fluorescence polarization, FAM-LBS DNA, MBP-C-LANA, single point | 340,000 compounds, 0.078% hits | Kaposi's sarcoma herpesvirus LANA C-terminal domain (residues 932-1162) DNA binding | inhibition, % at 9 µM;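 active = highest replicate inhibition at or above 60% at 9 µM, even if other replicates fall short; inactive = all replicates below 60% inhibition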;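 note: 0% = neutral control wells and 100% = 4 µM acridine orange control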
CAL PDZ FP-1 = untagged CAL PDZ binding inhibitors, primary screen, biochemical, fluorescence polarization, HTS. Golgi-associated PDZ and coiled-coil motif-containing protein (Homo sapiens), Q9HD26. purified CAL PDZ, TMR-peptide fluorescence polarization, 1 h. AID 602252, 2012. inhibition, % at 24.9 µM. 300,000 compounds, 0.92% hits;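 active = mean inhibition of at least 30% with at least half of replicates also reaching 30%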;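 note: 0% = DMSO neutral control and 100% = excess unlabeled competitor peptide PRC23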
cardiac RTF act = cardiac RTF calcium sensitivity activators, primary screen, biochemical, IANBD-TnC fluorescence, EC20 calcium | 340,000 compounds, 0.24% hits | Troponin I, cardiac muscle (Homo sapiens) + Troponin T, cardiac muscle (Homo sapiens) + … | AID 493008, 2010 | IANBD-labeled TnC RTF fluorescence at EC20 calcium; 0% EC20 calcium, 100% full calcium | activation, % at 7.2 µM;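 active = activation above the mean over all tested compounds plus 3 SD, cut at about 30% in these data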;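 note: rise in fluorescence read as greater calcium sensitivity of cardiac thin filaments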
CAL PDZ FP-2 = CAL PDZ peptide-binding inhibitors, primary screen, biochemical, fluorescence polarization, Cer-tagged CAL PDZ, HTS; purified CAL PDZ, TMR-peptide fluorescence polarization, 1 h; inhibition, % at 20 µM; 330,000 compounds, 0.02% hits; AID 504414, 2011; Golgi-associated PDZ and coiled-coil motif-containing protein (Homo sapiens), Q9HD26;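 active = highest replicate inhibition of at least 40%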;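 note: plate controls were DMSO neutral control wells for no effect and unlabeled competitor peptide control wells for full effect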
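material = purified tagged CAL PDZ domain construct (CerCALP) | buffer or medium = sodium phosphate/NaCl buffer pH 7.4 with TCEP, IgG, Thesit | reagent = TMR-labelled reporter peptide T*-PRC34 bound in PDZ groove | incubation = 1 h room-temperature incubation prior to read | measured by = fluorescence polarization (mP) | evaluation = percent inhibition from loss of millipolarization | control set = unlabelled peptide and DMSO controls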
Keap1 TSA = Keap1 Kelch domain binders by thermal stabilisation, dose response, biophysical, thermal shift, RT-PCR instrument, cherry-pick; shares compounds with Keap1-Nrf2 PPI; delta Tm; active compounds read high; max delta Tm, degrees C; 400 compounds, 8% hits; in the data active = max delta Tm above about 0.48 degrees C
Dye-only ctr = Sypro Orange dye melt without protein, dose response, artefact control for Keap1-Nrf2 interaction inhibitor project, biochemical, thermal shift counterscreen, cherry-pick; AID 651858, 2012; 140 tested, under 10 active; Sypro Orange dye-only thermal melt, no protein, delta Tm; top dose 26 µM; shares compounds with Keap1-Nrf2 PPI; delta Tm, degrees C (no concentration beside the values);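 active = at highest dose tested, delta Tm positive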
* = called active by the depositor; i = inactive; · = no result given; + = active, no number.

SMILES	Keap1-Nrf2 PPI	Cardiac RTF inh	LANA DNA inh	CAL PDZ FP-1	cardiac RTF act	CAL PDZ FP-2	Keap1 TSA	others
COc1ccc2c(c1)c1nc3ccccc3nc1n2CC(=O)OC(C)C	24.3*	-8.9	29.0	1.6	13.3	-0.7	-0.1	Dye-only ctr=-28.8
O=C(CSc1nc2ccccc2c(=O)n1CCCN1CCOCC1)Nc1ccccc1OC(F)F	18.7*	-2.6	12.1	0.1	0.3	-1.5	-0.14	Dye-only ctr=-22.8
CN1/C(=C\C=C(/C#N)C(=O)Nc2ccc(Cl)cc2)C(C)(C)c2ccccc21	14.0*	-17.7	32.6	-3.8	9.7	-1.2	-0.06
COc1ccc(NC(=O)CN2CCCC2c2cccs2)cc1S(=O)(=O)N1CCCCC1 (centres undefined)	-8.7	-4.8	-0.3	-2.8	1.1	-1.4	·
Cc1cnc(NC(=O)Cc2ccc(S(=O)(=O)N3CCOCC3)s2)s1	13.4*	-4.6	8.2	-0.8	5.0	-0.7	-0.11
COc1cccc(NC(=O)CN(C)CC(=O)NCc2ccco2)c1	24.0*	2.8	80.8*	-3.3	-6.8	-1.3	-0.07	Dye-only ctr=-22.4
Cc1ccc(C2C3CN(C(C)C)CC=C3C(C#N)=C(N)C2(C#N)C#N)cc1 (centres undefined)	22.8*	-130.2	40.8	-3.2	136.1*	-1.7	0.02
CC1CN(C(=O)CSc2cn(CC(=O)N3CCOCC3)c3ccccc23)CC(C)O1 (centres undefined)	-2.4	-5.5	-0.9	3.1	-1.1	0.2	·
C=CCOc1ccc(C=NNc2ccc(S(=O)(=O)Nc3ccccc3C(=O)O)cc2[N+](=O)[O-])cc1OC	12.8*	-0.3	14.1	-3.3	-9.0	0.0	0.91*
CC(=O)Nc1ccc(NC(=O)CSc2nc3ccccc3c(=O)n2CCCN2CCOCC2)cc1	-4.9	0.2	1.1	-2.9	-3.1	-1.3	·
O=C(OCC(=O)c1ccccc1)C1=NN(c2ccccc2)C(=O)CC1	-4.9	0.8	0.0	·	-4.6	-0.1	·
Cc1ccc(CCNC(=O)C2CCCN(S(=O)(=O)N3CC(C)CC(C)C3)C2)cc1 (centres undefined)	0.7	-5.8	1.0	-0.7	2.3	-1.9	·
O=S(=O)(CCNC1CC1)NC1CCCCC1	-3.2	-2.5	1.5	5.1	-7.4	-0.7	·
Cc1ccc2nc(C)/c(=N\O)c(C)nc2c1	1.2	-1.6	-0.6	0.4	-9.9	-0.4	·
COc1cc2c3nnc(-c4ccc(F)cc4)c-3cn(Cc3ccccc3F)c2cc1OC	17.4*	0.3	32.0	3.1	4.7	-0.6	-0.19
CCOC(=O)C1=C(O)/C(=C/c2ccc(-c3ccccc3C(=O)O)o2)SC1=Nc1ccc(C)cc1	-35.4	-19.4	3.6	13.0	0.6	-7.8	·
Fc1ccc(C2=CC(c3ccco3)n3ncnc3N2)cc1 (centres undefined)	19.2*	-83.0	33.0	7.6	70.5*	-1.6	-0.03
CCCCOc1[nH]c2nc(-c3ccco3)n(Cc3ccco3)c(=N)c2c1C#N	16.2*	-36.1	35.8	5.3	21.6	·	0.23
O=C1N=c2ccc(Br)cc2=C1c1sc(=S)n(NS(=O)(=O)c2ccccc2)c1O	52.7*	6.7	0.3	1.3	0.6	10.7	2.67*	Dye-only ctr=-26.4
CCN(CC)C(=O)C1c2ccccc2Oc2ccccc21	39.0*	1.5	76.7*	1.5	-7.9	0.9	-0.12
CCOC(=O)CC1C(=O)NCCN1C(=O)c1ccc(C)cc1 (centres undefined)	-7.9	2.8	1.3	-0.9	3.5	-0.4	·
COc1ccc(NC(=O)Cc2ccc(Cl)cc2)cc1S(=O)(=O)N1CCCCC1	2.4	4.0	-0.6	-0.1	-2.3	-0.2	·
CC1=C(C#N)c2nc(N)c(C#N)c(C)c2/C1=C\c1ccc(-c2ccccc2C(=O)O)o1	92.0*	4.0	16.9	-2.5	-2.9	·	2.26*
C(=Cc1c[nH]c2ccccc12)c1nccc2ccccc12	-3.8	-20.3	4.7	-2.8	23.2	-0.9	·
COc1ccc(/C=N\NC(=O)c2cc(O)c(O)c(O)c2)cc1COc1ccc(C(=O)OCC(C)C)cc1	-11.2	-7.0	-0.6	-5.9	8.2	-4.5	·
SMILES	Keap1-Nrf2 PPI	Cardiac RTF inh	LANA DNA inh	CAL PDZ FP-1	cardiac RTF act	CAL PDZ FP-2	Keap1 TSA	others
Cc1ccc(S(=O)(=O)N(CC(=O)Nc2ccccc2)C(=O)N2CCN(C)CC2)cc1	-1.4	-1.4	-1.8	-1.9	0.6	-2.7	·
C=CCn1ccc(=NC=C(C#N)C#N)c2ccccc21	130.4*	-8.5	23.6	-2.2	3.6	0.9	-0.04
CCCOc1ccc(C(=O)CCC(=O)Nc2ccc(N3CCN(C)CC3)cc2)cc1	-0.6	-4.2	-0.1	-4.7	1.0	-0.5	·
CC1CCN(C(=O)CSc2nc3c(c(=O)n2C)SC(C)C3)CC1 (centres undefined)	-2.8	3.0	2.1	-0.7	3.4	-3.3	·
CS(=O)(=O)N1CCCC(C(=O)Nc2ccc(F)c(F)c2)C1 (centres undefined)	41.6*	-10.7	16.9	·	13.5	0.9	-0.08	Dye-only ctr=-26.6
O=C1c2ccccc2-c2onc3ccc(NCc4ccco4)c1c23	18.7*	i	64.2	-0.4	714.8*	12.4	0.37
CCOC(=O)N/N=C/c1c(C)nn(-c2ccccc2Cl)c1Cl	-0.2	-3.6	-0.4	-4.7	2.0	-4.6	·
COc1ccc2ccccc2c1C(O)c1nccn1C (centres undefined)	32.9*	-128.8	54.8	-4.3	84.2*	-0.4	0.1
O=C(CCC1CCN(C(=O)c2cc(C(F)(F)F)ccc2Cl)CC1)NC1CC1	2.5	0.7	0.0	-4.2	1.5	-2.1	·
CC(C)(O)CN(C(=O)c1ccccc1)C1CCCCC1	-1.1	-4.4	-5.0	-4.7	-5.0	0.3	·
Cc1cc(C)n(CC(=O)NNC(=O)CCNC(=O)c2ccccc2Cl)n1	2.2	-6.1	0.5	-2.3	4.9	-0.4	·
CNC(=O)C1CC(=O)N(c2ccc(OCC(=O)Nc3ccc(F)cc3)cc2)C1 (centres undefined)	29.9*	-10.3	14.6	·	4.7	-1.4	-0.09	Dye-only ctr=-26.1
CCOc1ccc2noc3c2c1C(=O)c1ccccc1-3	20.6*	i	51.5	0.7	+	0.3	-0.03
